The source made the active and inactive calls. No cut-off for these calls is given here.

The subject of test [1] is Tyrosine-protein kinase ABL1 (Homo sapiens), P00519 [F317I]. Briefly: Binding affinity to human non-phosphorylated ABL1 F317I mutant (S229 to K512 residues) expressed in mammalian expression system assessed as residual binding level at 1 uM by Kinomescan method relative to control. The procedure, abridged: (§1)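 Kinome-wide single-concentration binding screen (KINOMEscan) at 1 μM against a panel of 468 purified kinases and mutants. Read-out is relative binding of each kinase compared with control. Selectivity across the panel was summarised as an S(10) score.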

Test [2] concerns ALK tyrosine kinase receptor (Homo sapiens), Q9UM73 [L1196M]. As to the kind of experiment: Binding affinity to wild-type human partial length ALK L1196M mutant (I1088 to E1409 residues) expressed in mammalian expression system assessed as residual binding level at 1 uM by Kinomescan method relative to control. In a few lines: (§2)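 Single-concentration KINOMEscan (DiscoverX) binding screen at 1 μM against a panel of 468 purified kinases and mutants. The read-out is binding relative to control.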

Test [3] addresses BMP-2-inducible protein kinase (Homo sapiens) (UniProt Q9NSY1). Briefly: Binding affinity to wild-type human partial length BIKE (S34 to N329 residues) expressed in bacterial expression system assessed as residual binding level at 1 uM by Kinomescan method relative to control. The procedure, abridged:
as §2

In test [4] the target is Calcium/calmodulin-dependent protein kinase type 1G (Homo sapiens) (UniProt Q96NX5). As to the kind of experiment: Binding affinity to wild-type human partial length CAMK1G (M1 to A342 residues) expressed in bacterial expression system assessed as residual binding level at 1 uM by Kinomescan method relative to control.
Calcium/calmodulin-dependent protein kinase type 1G (Homo sapiens), sequence (Q96NX5 whole entry, the tested form may be a part): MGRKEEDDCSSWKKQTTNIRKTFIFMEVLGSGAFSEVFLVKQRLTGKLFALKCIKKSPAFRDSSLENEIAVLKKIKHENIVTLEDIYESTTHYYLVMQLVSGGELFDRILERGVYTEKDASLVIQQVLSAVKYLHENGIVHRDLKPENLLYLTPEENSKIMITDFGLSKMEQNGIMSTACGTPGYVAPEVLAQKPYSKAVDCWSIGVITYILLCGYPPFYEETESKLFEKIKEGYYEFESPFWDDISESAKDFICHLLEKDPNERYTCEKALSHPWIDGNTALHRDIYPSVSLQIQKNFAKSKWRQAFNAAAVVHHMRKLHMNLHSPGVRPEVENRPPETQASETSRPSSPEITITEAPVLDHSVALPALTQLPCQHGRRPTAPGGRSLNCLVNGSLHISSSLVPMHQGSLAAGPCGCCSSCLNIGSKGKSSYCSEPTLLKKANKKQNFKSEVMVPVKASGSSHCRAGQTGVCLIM
In test [5] the target is Serine/threonine-protein kinase Chk2 (Homo sapiens) (UniProt O96017). Briefly: Binding affinity to wild-type human partial length CHEK2 (S253 to E574 residues) expressed in bacterial expression system assessed as residual binding level at 1 uM by Kinomescan method relative to control.
Serine/threonine-protein kinase Chk2 (Homo sapiens), sequence (O96017 whole entry, the tested form may be a part): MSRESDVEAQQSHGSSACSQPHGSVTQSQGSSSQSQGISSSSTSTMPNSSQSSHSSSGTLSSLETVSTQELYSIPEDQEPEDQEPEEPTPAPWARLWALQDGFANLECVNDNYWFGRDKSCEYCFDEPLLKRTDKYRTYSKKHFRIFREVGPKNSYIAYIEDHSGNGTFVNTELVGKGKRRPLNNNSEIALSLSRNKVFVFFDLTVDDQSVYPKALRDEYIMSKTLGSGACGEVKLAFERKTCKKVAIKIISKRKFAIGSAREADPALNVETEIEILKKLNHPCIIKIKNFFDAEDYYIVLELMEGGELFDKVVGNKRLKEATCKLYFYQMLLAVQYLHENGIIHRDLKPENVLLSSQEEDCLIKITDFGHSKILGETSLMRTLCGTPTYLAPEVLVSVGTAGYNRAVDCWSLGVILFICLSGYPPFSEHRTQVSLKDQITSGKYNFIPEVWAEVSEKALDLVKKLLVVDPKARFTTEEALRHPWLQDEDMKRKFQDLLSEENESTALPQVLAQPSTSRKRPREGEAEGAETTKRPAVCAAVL
The target of test [6] is Epidermal growth factor receptor (Homo sapiens) (UniProt P00533). Briefly: Binding affinity to wild-type human partial length EGFR (R669 to V1011 residues) expressed in bacterial expression system assessed as residual binding level at 1 uM by Kinomescan method relative to control.
Epidermal growth factor receptor (Homo sapiens), sequence (P00533 whole entry, the tested form may be a part): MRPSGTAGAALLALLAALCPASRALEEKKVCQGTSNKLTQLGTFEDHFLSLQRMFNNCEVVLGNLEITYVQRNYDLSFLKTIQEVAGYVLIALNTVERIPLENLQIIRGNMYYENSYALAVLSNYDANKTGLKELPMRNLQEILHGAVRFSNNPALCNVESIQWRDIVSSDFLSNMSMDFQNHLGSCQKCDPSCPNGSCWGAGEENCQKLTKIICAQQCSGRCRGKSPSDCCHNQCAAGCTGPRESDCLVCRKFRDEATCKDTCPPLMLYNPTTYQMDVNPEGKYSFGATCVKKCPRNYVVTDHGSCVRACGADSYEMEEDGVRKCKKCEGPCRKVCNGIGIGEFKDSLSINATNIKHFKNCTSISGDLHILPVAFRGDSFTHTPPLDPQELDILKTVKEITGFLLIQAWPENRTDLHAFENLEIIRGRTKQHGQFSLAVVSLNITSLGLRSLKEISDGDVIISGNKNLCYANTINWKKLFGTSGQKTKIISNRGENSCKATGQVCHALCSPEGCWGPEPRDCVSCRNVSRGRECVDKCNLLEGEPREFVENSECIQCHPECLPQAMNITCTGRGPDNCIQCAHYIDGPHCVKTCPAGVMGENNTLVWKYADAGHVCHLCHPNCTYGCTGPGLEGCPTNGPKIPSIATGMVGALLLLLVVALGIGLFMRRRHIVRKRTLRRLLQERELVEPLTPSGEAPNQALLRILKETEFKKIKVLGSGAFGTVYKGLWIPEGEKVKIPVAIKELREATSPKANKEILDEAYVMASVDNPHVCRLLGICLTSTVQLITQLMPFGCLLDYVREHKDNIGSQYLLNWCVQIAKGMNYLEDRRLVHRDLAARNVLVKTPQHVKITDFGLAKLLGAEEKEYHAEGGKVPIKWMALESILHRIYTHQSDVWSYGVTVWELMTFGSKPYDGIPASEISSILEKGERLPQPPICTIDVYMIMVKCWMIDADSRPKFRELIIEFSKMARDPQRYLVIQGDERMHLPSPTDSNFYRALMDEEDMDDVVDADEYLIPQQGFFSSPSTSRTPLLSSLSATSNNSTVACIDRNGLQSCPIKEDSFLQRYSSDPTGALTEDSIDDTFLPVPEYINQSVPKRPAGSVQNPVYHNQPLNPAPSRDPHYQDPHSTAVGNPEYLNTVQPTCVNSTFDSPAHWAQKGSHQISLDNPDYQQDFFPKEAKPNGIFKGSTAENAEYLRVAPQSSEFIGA
Test [7] has the same target. Briefly: Binding affinity to human partial length EGFR S752-I759del mutant expressed in bacterial expression system assessed as residual binding level at 1 uM by Kinomescan method relative to control. In a few lines: as §1
Test [8] has as its system Receptor-type tyrosine-protein kinase FLT3 (Homo sapiens), P36888 [R834Q]. As to the kind of experiment: Binding affinity to human partial length FLT3 R834Q mutant (V592 to Y969 residues) expressed in mammalian expression system assessed as residual binding level at 1 uM by Kinomescan method relative to control. The procedure, abridged: as §1
In test [9] the target is Insulin-like growth factor 1 receptor (Homo sapiens) (UniProt P08069). As to the kind of experiment: Binding affinity to wild-type human partial length IGF1R (L972 to D1294 residues) expressed in bacterial expression system assessed as residual binding level at 1 uM by Kinomescan method relative to control.
In test [10] the target is Inhibitor of nuclear factor kappa-B kinase subunit epsilon (Homo sapiens) (UniProt Q14164). As to the kind of experiment: Binding affinity to wild-type human full length IKK-epsilon (M1 to V716 residues) expressed in mammalian expression system assessed as residual binding level at 1 uM by Kinomescan method relative to control. In a few lines: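 Single-concentration (1 μM) competition-binding screen run by KINOMEscan against a panel of 468 purified kinases and mutants. The read-out is the relative binding activity of the test compound to each kinase.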

Test [11] has as its target Serine/threonine-protein kinase mTOR (Homo sapiens) (UniProt P42345). As to the kind of experiment: Binding affinity to wild-type human partial length MTOR (L1382 to W2549 residues) expressed in mammalian expression system assessed as residual binding level at 1 uM by Kinomescan method relative to control.
Test [12] concerns the target Muscle, skeletal receptor tyrosine-protein kinase (Homo sapiens) (UniProt O15146). As to the kind of experiment: Binding affinity to wild-type human partial length MUSK (M553 to V869 residues) expressed in bacterial expression system assessed as residual binding level at 1 uM by Kinomescan method relative to control.
Test [13] concerns the target Platelet-derived growth factor receptor beta (Homo sapiens, UniProt P09619). As to the kind of experiment: Binding affinity to wild-type human partial length PDGFRbeta (V582 to Y1009 residues) expressed in bacterial expression system assessed as residual binding level at 1 uM by Kinomescan method relative to control. In a few lines: (§3)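 KINOMEscan competition binding against a panel of 468 purified kinases/mutants, compound tested at 1 μM; readout is relative binding activity versus control.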

Test [14] relates to Phosphatidylinositol 4,5-bisphosphate 3-kinase catalytic subunit alpha isoform (Homo sapiens), P42336 [E545A]. As to the kind of experiment: Binding affinity to human partial length PIK3CA E545A mutant (R108 to N1068 residues) expressed in mammalian expression system assessed as residual binding level at 1 uM by Kinomescan method relative to control. The procedure, abridged: as §1

Test [15] deals with Membrane-associated tyrosine- and threonine-specific cdc2-inhibitory kinase (Homo sapiens) (UniProt Q99640). As to the kind of experiment: Binding affinity to wild-type human partial length PKMYT1 (A88 to G366 residues) expressed in bacterial expression system assessed as residual binding level at 1 uM by Kinomescan method relative to control. In a few lines:
as §3

The target in test [16] is Proto-oncogene tyrosine-protein kinase receptor Ret (Homo sapiens) (UniProt P07949). Briefly: Binding affinity to wild-type human partial length RET (E713 to D1014 residues) expressed in bacterial expression system assessed as residual binding level at 1 uM by Kinomescan method relative to control.
The target of test [17] is Serine/threonine-protein kinase RIO3 (Homo sapiens) (UniProt O14730). Briefly: Binding affinity to wild-type human full length RIOK3 (M1 to E519 residues) expressed in bacterial expression system assessed as residual binding level at 1 uM by Kinomescan method relative to control. In a few lines:
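KINOMEscan competition binding against 468 purified kinases/mutants, test compound at 1 µM; residual binding relative to control.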

Test [18] addresses Ribosomal protein S6 kinase alpha-1 (Homo sapiens) (UniProt Q15418). As to the kind of experiment: Binding affinity to wild-type human partial length C-terminal RSK1 kinase domain 2 (P360 to L681 residues) expressed in bacterial expression system assessed as residual binding level at 1 uM by Kinomescan method relative to control.
Test [19] has as its target Serine/threonine-protein kinase tousled-like 1 (Homo sapiens) (UniProt Q9UKI8). Briefly: Binding affinity to wild-type human partial length TLK1 (K447 to A754 residues) expressed in bacterial expression system assessed as residual binding level at 1 uM by Kinomescan method relative to control.
The target in test [20] is T1, Platelet-derived growth factor receptor alpha (Homo sapiens, UniProt P16234). Briefly: Inhibition of PDGFRalpha autophosphorylation at Y1018 residue in human EOL-1 cells up to 300 nM after 2 hrs by Western blot analysis. The test is classed as cell-based.
T1 sequence (P16234 whole entry): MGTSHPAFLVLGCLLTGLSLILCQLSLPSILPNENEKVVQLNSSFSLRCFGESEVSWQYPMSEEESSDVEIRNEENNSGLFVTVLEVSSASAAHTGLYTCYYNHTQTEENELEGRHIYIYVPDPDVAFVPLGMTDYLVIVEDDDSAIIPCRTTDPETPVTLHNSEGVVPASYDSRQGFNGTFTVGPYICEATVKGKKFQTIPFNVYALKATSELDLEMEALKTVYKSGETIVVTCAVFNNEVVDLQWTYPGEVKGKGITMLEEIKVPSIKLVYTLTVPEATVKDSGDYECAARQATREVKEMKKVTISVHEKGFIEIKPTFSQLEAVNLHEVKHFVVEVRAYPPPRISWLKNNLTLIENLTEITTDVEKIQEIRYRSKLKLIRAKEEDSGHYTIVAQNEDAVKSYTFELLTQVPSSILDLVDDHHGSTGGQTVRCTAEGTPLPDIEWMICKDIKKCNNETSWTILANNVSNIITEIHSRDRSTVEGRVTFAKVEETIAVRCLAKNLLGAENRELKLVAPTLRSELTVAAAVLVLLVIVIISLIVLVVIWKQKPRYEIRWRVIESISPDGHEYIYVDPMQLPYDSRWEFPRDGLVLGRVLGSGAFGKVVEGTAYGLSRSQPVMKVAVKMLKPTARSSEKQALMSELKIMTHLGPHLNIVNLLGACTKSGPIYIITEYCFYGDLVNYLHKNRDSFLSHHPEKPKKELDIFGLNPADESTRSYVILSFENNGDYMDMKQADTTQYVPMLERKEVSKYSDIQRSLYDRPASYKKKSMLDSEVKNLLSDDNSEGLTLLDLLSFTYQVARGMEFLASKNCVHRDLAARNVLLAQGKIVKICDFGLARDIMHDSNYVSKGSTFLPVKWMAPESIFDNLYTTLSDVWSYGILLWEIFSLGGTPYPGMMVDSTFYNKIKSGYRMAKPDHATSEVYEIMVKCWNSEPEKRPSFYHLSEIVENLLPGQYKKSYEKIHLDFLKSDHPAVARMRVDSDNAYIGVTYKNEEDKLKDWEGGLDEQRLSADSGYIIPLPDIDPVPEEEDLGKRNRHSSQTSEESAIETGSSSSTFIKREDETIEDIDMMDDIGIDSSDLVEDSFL
In test [21] the target is T1, Platelet-derived growth factor receptor alpha. As to the kind of experiment: Inhibition of PDGFRalpha in human EOL-1 cells assessed as decrease in ERK phosphorylation at T202/Y204 residues after 2 hrs in presence of PDGF-AA by Western blot analysis. It is filed as cell-based. A general note: In western blotting, separated proteins are transferred to a membrane and probed.

Test [22] concerns the target Mitogen-activated protein kinase kinase kinase 12 (DLK/MAP3K12) (Homo sapiens) (UniProt Q12852). As to the kind of experiment: Binding affinity to wild-type human full length DLK (M1 to P859 residues) expressed in mammalian expression system assessed as residual binding level at 1 uM by Kinomescan method relative to control.

Membrane-associated tyrosine- and threonine-specific cdc2-inhibitory kinase (Homo sapiens), sequence (Q99640 whole entry, the tested form may be a part): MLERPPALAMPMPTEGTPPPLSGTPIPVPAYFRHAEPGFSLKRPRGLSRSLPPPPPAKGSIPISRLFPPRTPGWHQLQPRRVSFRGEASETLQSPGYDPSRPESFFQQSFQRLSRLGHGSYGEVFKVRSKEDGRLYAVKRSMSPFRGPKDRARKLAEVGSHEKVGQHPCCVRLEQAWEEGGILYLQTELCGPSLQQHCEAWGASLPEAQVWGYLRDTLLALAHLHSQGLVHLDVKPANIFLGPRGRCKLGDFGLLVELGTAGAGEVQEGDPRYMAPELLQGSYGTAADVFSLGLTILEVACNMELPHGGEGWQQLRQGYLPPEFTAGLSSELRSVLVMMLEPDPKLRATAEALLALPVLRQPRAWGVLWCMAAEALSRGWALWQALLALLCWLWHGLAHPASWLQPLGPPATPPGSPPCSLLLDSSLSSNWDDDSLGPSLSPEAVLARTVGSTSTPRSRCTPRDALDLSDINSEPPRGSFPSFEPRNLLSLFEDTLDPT
Serine/threonine-protein kinase RIO3 (Homo sapiens), sequence (O14730 whole entry, the tested form may be a part): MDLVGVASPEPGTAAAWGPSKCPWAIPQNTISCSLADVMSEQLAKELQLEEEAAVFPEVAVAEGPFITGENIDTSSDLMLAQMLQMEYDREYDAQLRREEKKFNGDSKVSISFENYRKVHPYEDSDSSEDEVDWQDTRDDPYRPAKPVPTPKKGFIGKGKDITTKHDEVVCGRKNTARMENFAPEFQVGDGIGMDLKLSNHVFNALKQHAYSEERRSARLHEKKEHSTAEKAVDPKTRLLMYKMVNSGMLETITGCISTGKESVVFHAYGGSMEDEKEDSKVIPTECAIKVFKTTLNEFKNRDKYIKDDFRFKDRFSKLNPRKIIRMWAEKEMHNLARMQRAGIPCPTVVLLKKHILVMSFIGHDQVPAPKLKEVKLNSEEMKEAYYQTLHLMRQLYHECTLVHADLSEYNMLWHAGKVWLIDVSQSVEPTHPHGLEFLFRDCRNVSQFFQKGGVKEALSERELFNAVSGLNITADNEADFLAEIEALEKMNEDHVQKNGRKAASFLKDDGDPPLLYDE
Ribosomal protein S6 kinase alpha-1 (Homo sapiens), sequence (Q15418 whole entry, the tested form may be a part): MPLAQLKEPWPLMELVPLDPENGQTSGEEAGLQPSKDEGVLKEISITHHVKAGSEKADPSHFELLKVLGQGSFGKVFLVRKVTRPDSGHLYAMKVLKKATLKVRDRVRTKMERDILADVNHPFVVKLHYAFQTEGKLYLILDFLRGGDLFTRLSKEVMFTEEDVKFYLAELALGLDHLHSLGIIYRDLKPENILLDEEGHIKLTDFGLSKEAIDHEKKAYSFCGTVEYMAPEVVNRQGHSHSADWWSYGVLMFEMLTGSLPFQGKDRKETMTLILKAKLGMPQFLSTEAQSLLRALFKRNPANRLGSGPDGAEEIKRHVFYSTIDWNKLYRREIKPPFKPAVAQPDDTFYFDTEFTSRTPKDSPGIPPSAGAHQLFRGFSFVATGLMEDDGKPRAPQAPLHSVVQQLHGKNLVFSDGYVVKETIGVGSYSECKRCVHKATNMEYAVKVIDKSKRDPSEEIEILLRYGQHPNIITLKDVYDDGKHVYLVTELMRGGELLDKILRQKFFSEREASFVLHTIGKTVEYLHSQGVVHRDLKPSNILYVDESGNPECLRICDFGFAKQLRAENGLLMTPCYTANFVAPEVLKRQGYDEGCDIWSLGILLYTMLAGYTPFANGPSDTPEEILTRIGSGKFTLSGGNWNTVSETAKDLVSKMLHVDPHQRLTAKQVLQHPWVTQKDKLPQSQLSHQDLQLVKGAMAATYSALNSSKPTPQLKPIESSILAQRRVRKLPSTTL

For the molecule `Cc1ccc(NC(=O)c2ccc(CN(CCN(C)C)C(=O)c3cccnc3)cc2)cc1Nc1nccc(-c2cccnc2)n1`, the Activity was found to be 94% in [1]; 100% in [2]; 99% in test [3]; 100% in test [4]; 95% in test [5]; 73% in test [6]. Besides, the Activity in [7] was determined as 90%; in test [8], 90%; in [9] it was 95%; in [10], 100%; in [11], 100%; in test [12] it was 100%. Further, the Activity in test [13] was determined as 0.7%; in test [14], 63%; in [15], 84%; in [16], 80%; in test [17] it was 69%; in [18] it was 100%. The results for the Activity in test [19] and in [22] were 100% and 93%, respectively. Besides, the inhibition result in test [20] was “Active”. Moreover, in test [21], the inhibition entry is “Dose-dependent effect”.

The record behind these values is ChEMBL document CHEMBL4229344 (Eur J Med Chem, 2018).
